Tests used:
[1] = biological target: T1, Transient receptor potential cation channel subfamily V member 1 (Homo sapiens, UniProt Q8NER1); experiment: Antagonist activity against capsaicin-induced intracellular calcium ion increase in CHO cells expressing human TRPV1 in FLIPR assay; type: functional, cell-based
[2] = AUC in hepatic portal vein of rat at 5 mg/kg, po; type: ADME, organism-based, Plasma; parameters: dose 5 mg/kg, route oral
[3] = biological target: T1, Transient receptor potential cation channel subfamily V member 1; experiment: Inhibition of acidic pH 5.5-stimulated current in CHO cells expressing human TRPV1 receptor by patch clamp; type: functional, cell-based
[4] = Systemic AUC in rat at 5 mg/kg, po; type: ADME, organism-based; parameters: dose 5 mg/kg, route oral; settings: in vivo
In short: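 Oral dose of 5 mpk; AUC taken from systemic blood levels.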

[5] = biological target: T1, Transient receptor potential cation channel subfamily V member 1; experiment: Inhibition of acidic pH 5.5-stimulated current in CHO cells expressing human TRPV1 receptor at 100 nM by patch clamp; type: functional, cell-based
[6] = Clearance in rat at 1 mg/kg, iv; type: ADME, organism-based; parameters: dose 1 mg/kg, route intravenous; settings: in vivo
[7] = Half life in rat at 1 mg/kg, iv; type: ADME, organism-based; parameters: dose 1 mg/kg, route intravenous; settings: in vivo
[8] = Volume of distribution in rat at 1 mg/kg, iv; type: ADME, organism-based; parameters: dose 1 mg/kg, route intravenous; settings: in vivo, read-out: Vdss
[9] = biological target: Transient receptor potential cation channel subfamily V member 1 (Rattus norvegicus) (UniProt O35433); experiment: Decrease in carrageenan-induced thermal hyperalgesia in rat at 30 mg/kg, po; type: functional, organism-based; parameters: dose 30 mg/kg; scale not given: the % may be the effect or the level left
Sequence of Transient receptor potential cation channel subfamily V member 1 (Rattus norvegicus) (O35433 whole entry): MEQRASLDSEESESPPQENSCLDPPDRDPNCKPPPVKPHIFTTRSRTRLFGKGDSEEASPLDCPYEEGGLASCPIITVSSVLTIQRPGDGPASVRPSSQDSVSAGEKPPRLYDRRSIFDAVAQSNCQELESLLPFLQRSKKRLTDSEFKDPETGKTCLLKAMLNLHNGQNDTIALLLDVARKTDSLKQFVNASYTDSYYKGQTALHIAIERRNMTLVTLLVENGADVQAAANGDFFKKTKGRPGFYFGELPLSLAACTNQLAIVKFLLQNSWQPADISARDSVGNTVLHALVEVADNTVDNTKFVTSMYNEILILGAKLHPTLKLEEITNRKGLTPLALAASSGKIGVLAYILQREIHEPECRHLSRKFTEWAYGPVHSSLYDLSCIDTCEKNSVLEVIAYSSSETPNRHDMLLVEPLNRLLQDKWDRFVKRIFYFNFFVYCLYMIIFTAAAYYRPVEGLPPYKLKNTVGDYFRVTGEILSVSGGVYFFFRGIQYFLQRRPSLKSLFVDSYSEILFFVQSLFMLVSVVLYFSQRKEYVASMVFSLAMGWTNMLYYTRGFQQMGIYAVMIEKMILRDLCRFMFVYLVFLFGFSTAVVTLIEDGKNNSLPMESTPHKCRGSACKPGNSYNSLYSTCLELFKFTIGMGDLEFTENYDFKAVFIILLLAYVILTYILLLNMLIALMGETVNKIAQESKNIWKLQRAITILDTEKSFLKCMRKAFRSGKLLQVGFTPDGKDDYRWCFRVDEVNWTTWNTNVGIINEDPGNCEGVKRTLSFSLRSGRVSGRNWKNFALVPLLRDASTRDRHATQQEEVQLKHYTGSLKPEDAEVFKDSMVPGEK
In short: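 Rats received 0.1 mL intraplantar carrageenan, or saline for the uninflamed group, in the right hind limb. Two hours later they were dosed orally at 30 mpk. After 1 h, thermal withdrawal was retested three times on each hind paw (Hargreaves). Saline response was set as 0% hyperalgesia and carrageenan response as 100%.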

[10] = biological target: T2, Transient receptor potential cation channel subfamily V member 1 (Rattus norvegicus, UniProt O35433); experiment: Activity against capsaicin-induced […] in CHO cells expressing rat TRPV1 assessed by patch clamp; type: functional, cell-based
T2 sequence (O35433 whole entry): as above
In short: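 Whole-cell patch clamp on cells expressing rat TRPV1, stimulated with 500 nM capsaicin; IC50 for inhibition of the evoked response.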

[11] = biological target: T2, Transient receptor potential cation channel subfamily V member 1; experiment: Activity at rat TRPV1 as inhibition of pH 5.5-induced currents in CHO cells

T1 sequence (Q8NER1 whole entry): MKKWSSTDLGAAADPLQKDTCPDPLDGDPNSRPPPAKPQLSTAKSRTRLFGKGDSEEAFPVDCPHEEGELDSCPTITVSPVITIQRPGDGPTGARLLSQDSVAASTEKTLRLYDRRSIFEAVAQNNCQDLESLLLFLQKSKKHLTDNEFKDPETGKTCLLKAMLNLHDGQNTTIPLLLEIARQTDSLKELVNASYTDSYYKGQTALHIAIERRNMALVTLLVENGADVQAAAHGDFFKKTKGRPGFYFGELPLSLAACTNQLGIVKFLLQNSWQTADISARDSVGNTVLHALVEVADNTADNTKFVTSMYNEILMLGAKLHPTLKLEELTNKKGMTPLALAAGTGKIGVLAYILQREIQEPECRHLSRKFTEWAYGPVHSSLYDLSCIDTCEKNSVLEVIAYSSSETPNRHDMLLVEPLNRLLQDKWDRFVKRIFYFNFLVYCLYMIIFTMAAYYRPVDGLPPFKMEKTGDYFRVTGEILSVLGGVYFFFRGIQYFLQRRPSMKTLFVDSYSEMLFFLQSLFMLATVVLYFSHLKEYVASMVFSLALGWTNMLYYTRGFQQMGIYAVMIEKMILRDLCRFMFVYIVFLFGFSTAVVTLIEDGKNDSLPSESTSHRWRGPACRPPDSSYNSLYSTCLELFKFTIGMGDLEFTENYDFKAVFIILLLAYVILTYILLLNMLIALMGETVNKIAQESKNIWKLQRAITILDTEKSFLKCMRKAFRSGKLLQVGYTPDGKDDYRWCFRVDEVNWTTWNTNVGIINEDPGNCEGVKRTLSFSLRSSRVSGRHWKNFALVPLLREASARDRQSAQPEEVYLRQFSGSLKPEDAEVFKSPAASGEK

SMILES	IC50 [1] [µM]	other results
Cc1ccc(C(=O)Nc2ccc(-c3ncccc3C(F)(F)F)cc2)cc1	1.1	–
O=c1c2ccccc2[nH]n1-c1ccc(C(F)(F)F)cc1	0.34	–
Cc1cccnc1-c1ccc(NC(=O)c2ccc(C(F)(F)F)cc2)cc1	0.16	–
Cc1cccnc1-c1ccc(NC(=O)c2cccc(C(F)(F)F)c2)cc1	0.64	–
O=C(Nc1ccc(-c2ncccc2C(F)(F)F)cc1)c1ccc(C(F)(F)F)cc1	0.024	AUC [2]: 80 nM·h; IC50 [3]: 0.033 µM; AUC [4]: 40 nM·h
CC(C)(C)c1ccc(-c2nc3cc(-c4ncccc4C(F)(F)F)ccc3[nH]2)cc1	0.224	–
O=c1c2cc(-c3ncccc3C(F)(F)F)ccc2[nH]n1-c1ccc(C(F)(F)F)cc1	0.37	–
O=C(Nc1ccc(-c2ncccc2C(F)(F)F)cc1)c1ccccc1	2.4	–
Cc1cccnc1-c1ccc2c(=O)n(-c3ccc(C(F)(F)F)cc3)[nH]c2c1	0.18	–

Second part, led by results:

IC50 [1] [µM]	SMILES	other results
0.32	Fc1ccc(-c2nc3cc(-c4ncccc4C(F)(F)F)ccc3[nH]2)cc1	–
0.27	Cc1cccnc1-c1ccc2c(=O)n(-c3ccc(C(F)(F)F)cc3)[nH]c2n1	–
1.5	O=C(Nc1ccc(-c2ccccn2)cc1)c1ccc(C(F)(F)F)cc1	–
0.29	Oc1c2c(nn1-c1ccc(C(F)(F)F)cc1)NC(c1ncccc1C(F)(F)F)CC2 (stereo not drawn)	–
0.47	CC(C)(C)c1ccc(C(=O)Nc2ccc(-c3ncccc3C(F)(F)F)cc2)cc1	–
0.17	Cc1ccc(-c2nc3cc(-c4ncccc4C(F)(F)F)ccc3[nH]2)cc1	–
0.17	COc1ccccc1-c1ccc2c(=O)n(-c3ccc(C(F)(F)F)cc3)[nH]c2c1	–
0.022	FC(F)(F)c1ccc(-c2nc3cc(-c4ncccc4C(F)(F)F)ccc3[nH]2)cc1	AUC [2]: 1480 nM·h; AUC [4]: 1250 nM·h; inhibition [5]: 95%
0.035	O=c1c2ccc(-c3ncccc3C(F)(F)F)cc2[nH]n1-c1ccc(C(F)(F)F)cc1	AUC [2]: 6200 nM·h; clearance [6]: 0.48 L/h/kg; IC50 [3]: 0.004 µM; half-life [7]: 3.6 h; AUC [4]: 3000 nM·h; Vd [8]: 2 L/kg; Activity [9]: 50%; IC50 [10]: 0.22 µM; IC50 [11]: 0.065 µM
